Laboratory results taken from ChEMBL document CHEMBL4304791, “DABMA: A Derivative of ABMA with Improved Broad-Spectrum Inhibitory Activity of Toxins and Viruses” (ACS Med Chem Lett, 2019).
The source made the active and inactive calls. The rule behind the calls is not given here.

Tests used:
[1] = test system: A549; assay: Inhibition of diphtheria induced toxicity in human A549 cells assessed as protection fold at 30 uM incubated for 20 hrs followed by replacement of [14c]-Leucine containing medium and measured after 4 hrs by liquid scintillation analysis relative to ABMA; format: functional
Procedure, shortened: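 Single-concentration screen: 30 μM compound on A549 cells with increasing DT concentrations, read as protein synthesis inhibition. Protection fold was calculated with ABMA as the positive control.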

[2] = test system: Lyssavirus rabies; assay: Antiviral activity against RABV infected in BSR cells preincubated for 4 hrs followed by viral infection and further incubated with compounds for 24 hrs by immunostaining-based assay; format: functional, organism-based
Procedure, shortened: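 BSR cells were pretreated 4 h with compound, then infected with RABV (MOI = 14) for 1 h. Cells were washed and kept with compound for 24 h, then fixed and immunostained for the RABV ribonucleocapsid (RNP). Nuclei and RNP images from 15 fields per well (>10,000 cells) were used to calculate percent inhibition.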

[3] = test system: A549; assay: Cytoprotection activity against diphtheria toxin-induced cytotoxicity against human A549 cells assessed as effect on protein synthesis incubated for 20 hrs followed by replacement of [14c]-Leucine containing medium and measured after 4 hrs by liquid scintillation analysis; format: functional, cell-based
Procedure, shortened: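 A549 cells were incubated with compound and then challenged with increasing DT concentrations. DT cytotoxicity was read as protein synthesis inhibition. Data are mean of duplicate wells ± SD from one representative experiment (n = 3).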

[4] = Cytotoxicity against human A549 cells assessed as reduction in cell viability incubated for 24 hrs by Alamar blue assay; format: cell-based
Procedure, shortened: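 A549 cytotoxicity by Alamar Blue viability assay; duplicate wells, mean ± SD, one representative experiment (n = 3).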

[5] = test system: A549; assay: Selectivity index, ratio of CC50 for cytotoxicity against human A549 cells to EC50 for cytoprotective activity in diphtheria-induced cytotoxicity in human A549 cells
[6] = test system: A549; assay: Induction of lysosomal activation in human A549 cells at 30 uM incubated for 2 hrs by LysoTracker Red staining based confocal microscopic analysis; format: functional, cell-based
Procedure, shortened: (§1)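 A549 cells were pretreated 2 h with compound (30 or 60 μM) or DMSO, then stained with LysoTracker Deep Red (50 nM, 30 min) plus Hoechst. Intensity was read from 3 × 3 fields per well (10,000 cells/well) by imaging reader; mean ± SEM, n = 4; confocal images.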

[7] = test system: Vero; assay: Inhibition of TcdB-induced cytotoxicity against African green monkey Vero cells assessed as reduction in toxin-induced cell rounding at 30 uM in presence of TcdB after 4 hrs by inverted microscopic analysis; format: functional, cell-based; settings: Chlorocebus sabaeus
Procedure, shortened: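 Vero cells were given compound (30 μM) or DMSO, then increasing doses of TcdB for 4 h or TcsL for 16 h. Cell rounding was imaged by inverted microscope. Rounded cells were counted and normalised to total Hoechst-counterstained cells (>100 cells per treatment).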

[8] = test system: L929; assay: Cytoprotective activity in Pseudomonas aeruginosa exotoxin-induced toxicity in mouse L929 cells assessed as protection of protein synthesis after 18 hrs followed by replacement of [14c]-Leucine containing medium and measured after 4 hrs by liquid scintillation analysis by liquid scintillation analysis; format: functional, cell-based
Procedure, shortened: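 L929 cells were intoxicated with increasing doses of Pseudomonas exotoxin A for 18 h with compound (30 μM) or DMSO present. Protein synthesis was measured; duplicate wells, mean ± SD, one representative experiment (n = 3).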

[9] = test system: A549; assay: Induction of lysosomal activation in human A549 cells incubated for 2 hrs by LysoTracker Red staining based confocal microscopic analysis; format: functional, cell-based; procedure, shortened: as §1
[10] = test system: A549; assay: Inhibition of diphtheria induced toxicity in human A549 cells assessed as protection factor at 0.15 nM incubated for 20 hrs followed by replacement of [14c]-Leucine containing medium and measured after 4 hrs by liquid scintillation analysis relative to untreated control; format: functional
Procedure, shortened: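 A549 cells were incubated with Baf A1 (0.15 nM), DABMA (15 μM), both, or DMSO vehicle before DT was added, with the compounds kept present throughout. Toxin protection was read as protein synthesis and expressed as protection factor.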

[11] = test system: A549; assay: Induction of lysosomal activation in human A549 cells at 60 uM incubated for 2 hrs by LysoTracker Red staining based confocal microscopic analysis; format: functional, cell-based; procedure, shortened: as §1
[12] = test system: A549; assay: Increase in cholesterol accumulation in human A549 cells at 60 uM incubated for 18 hrs by choelesterol-avid filipin-3 staining based confocal microscopic analysis; format: functional, cell-based
Procedure, shortened: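 A549 cells were treated 18 h with compound or DMSO, fixed, and stained with Filipin III for cholesterol. Confocal imaging; fluorescence quantified in >30 cells (mean ± SEM), unpaired t test versus DMSO.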

| SMILES | fold change (FC) [1] | further results |
| --- | --- | --- |
| NC12CC3CC(CC(C3)C1)C2 [AMANTADINE] | 0.3 | – |
| COc1ccc(Br)cc1CNC1CCCCC1 | 0 | – |
| NC(=O)c1ncn([C@@H]2O[C@H](CO)[C@@H](O)[C@H]2O)n1 | – | inhibition [2]: Active |
| COc1ccc(Br)cc1CNC12CC3CC(CC(C3)C1)C2 | – | EC50 [3]: 62.9 µM; CC50 at 24 h [4]: 277 µM; Ratio CC50/EC50 [5]: 4.4; Activity [6]: Active; inhibition [7]: Active; Activity [8]: Active; inhibition [2]: Active |
| Cn1c(CNC23CC4CC(CC(C4)C2)C3)cc2ccccc21 | 0.21 | – |
| COc1ccc(Br)cc1CNc1cccc2ccccc12 | 0.19 | – |
| CC12CC3CC(C)(C1)CC(NCc1ccc(I)cc1)(C3)C2 | 12.5 | EC50 [3]: 38.3 µM; CC50 at 24 h [4]: 137 µM; Ratio CC50/EC50 [5]: 3.6 |
| Brc1ccc(CNC23CC4CC(CC(C4)C2)C3)cc1 | 2.3 | – |
| COc1ccc(Br)cc1CN(C(C)=O)C12CC3CC(CC(C3)C1)C2 | 0.3 | Activity [9]: inactive |
| COc1ccc(I)cc1CNC12CC3CC(C)(CC(C)(C3)C1)C2 | 35.1 | EC50 [3]: 25.1 µM; CC50 at 24 h [4]: 90.8 µM; Ratio CC50/EC50 [5]: 3.6 |
| COc1ccc(Br)cc1/C=N/C12CC3CC(CC(C3)C1)C2 | 0.05 | Activity [9]: inactive |
| Cn1c(CNC2C3CC4CC(C3)CC2C4)cc2ccccc21 (stereo not given) | 0.21 | – |
| COc1ccc(Br)cc1CN(C)C12CC3CC(CC(C3)C1)C2 | 0.52 | – |
| O=[N+]([O-])c1cccc(CNC23CC4CC(CC(C4)C2)C3)c1 | 5.7 | – |
| CC(N)C12CC3CC(CC(C3)C1)C2.Cl (stereo not given) [RIMANTADINE HYDROCHLORIDE] | 0.35 | – |
| COc1ccc(Br)cc1CNCc1ccccc1 | 0 | – |
| COc1ccc(Br)cc1CNc1ccccc1 | 0.19 | – |
| CO/C1=C\C(C)=C\[C@@H](C)[C@@H](O)[C@@H](C)C/C(C)=C/C=C/[C@H](OC)[C@@H]([C@@H](C)[C@@H](O)[C@H](C)[C@@]2(O)C[C@@H](O)[C@H](C)[C@@H](C(C)C)O2)OC1=O [BAFILOMYCIN A1] | – | fold change (FC) [10]: 5.2; EC50 [3]: 0.0006 µM |
| CCCCCCCCCNCc1cc(Br)ccc1OC | 0.26 | – |
| Ic1ccc(CNC23CC4CC(CC(C4)C2)C3)cc1 | 6.6 | – |
| COc1ccc(Br)cc1C(=O)NC12CC3CC(CC(C3)C1)C2 | 0 | Activity [11]: inactive; Activity [12]: inactive |
| COc1ccc(Br)cc1CN(C(=O)c1ccccc1)C12CC3CC(CC(C3)C1)C2 | 0.25 | – |
| COc1ccc(Br)cc1CN[C@H]1C[C@@H]2CC[C@@]1(C)C2(C)C | 0.4 | – |
| COc1ccc(Br)cc1CNC(C)(C)C | 0 | – |
| COc1ccc(Br)cc1CNC1CC(C)CCC1C(C)C (stereo not given) | 2.2 | – |
| CC12CC3CC(C)(C1)CC(N)(C3)C2 [MEMANTINE] | 0 | – |
| COc1ccc(Br)cc1CNCCCc1ccccc1 | 0.52 | – |
| COc1cc(I)ccc1CNC12CC3CC(CC(C3)C1)C2 | 3.6 | – |
